Source: PubChem BioAssay
A selection: hits, their analogues and other compounds. The true share with any hit is near 2.1%.
GSK3A inh: blockers of GSK3A enzyme activity – biochemical, luminescence, cell-free homogeneous, HTS, primary screen; Glycogen synthase kinase-3 alpha (Homo sapiens), P49840; GSK-3 alpha kinase, ADP-Glo luminescence, 60 min; inhibition, % at 10 µM; 0.1% of 320,000 active; AID 2650, 2010;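 active = more than half of replicates show inhibition above 20%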;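 note: GST-tagged GSK-3 alpha with peptide substrate and 25 µM ATP; 0% = DMSO neutral wells and 100% = GW8510 positive control wells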
MEKK2mut PB1 HTS: MEK5 binding signal on mutant MEKK2 PB1, primary screen, biochemical, multiplex bead flow cytometry, Alexa488-MEK5 | Alexa488-MEK5 binding to MEKK2 mutant | percent response, % at 10 µM | 0.35% of 290,000 active | AID 1530, 2009; in the data active = percent response above about 24%, passing the limit was not always enough
GSK3B inh: human GSK3beta kinase inhibitors, primary screen, biochemical, cell-free homogeneous, HTS; Glycogen synthase kinase-3 beta (Homo sapiens), P49841; GST-GSK3beta kinase, ADP-Glo luminescence, 60 min; active compounds read low; activity score (negative = inhibition), % at 10 µM; 0.038% of 300,000 active;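 active = more than half of replicate wells score below -50%, meaning over 50% inhibition versus plate controls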;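 note: 0% = median DMSO wells and -100% = median GW8510 positive control wells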
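Assay system: GST-fused GSK3beta enzyme, cell-free / Medium: Tris pH 7.5 buffer with MgCl2, DTT, BSA, heparin / Also added: peptide substrate plus 25 µM ATP (final) / Compound: 10 µM single point / Timing: kinase reaction with compound 60 min at room temperature / Detection: ADP-Glo luminescence / Benchmarks: DMSO neutral wells and GW8510 at 20 µM as positive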
STK33 kinase inh: inhibitors of purified STK33 kinase, primary screen, biochemical, ADP-Glo luminescence, homogeneous, cell-free; Serine/threonine-protein kinase 33 (Homo sapiens), Q9BYT3; MBP phosphorylation; inhibition, % at 10 µM; 0.073% of 320,000 active; AID 2661, 2010;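 active = inhibition at or above 25%, using the most active replicate where run in duplicate; inactive = inhibition below 25%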
MEKK2wt PB1 HTS: modulators of MEK5 binding to wildtype MEKK2, primary screen, biochemical, multiplex bead flow cytometry, Alexa488-MEK5 | 1.1% of 290,000 active | Alexa488-MEK5 binding to MEKK2 WT; actives lie on both sides | binding response (% of control), % at 10 µM | Mitogen-activated protein kinase kinase kinase 2 (Homo sapiens), Q9Y2U5 | AID 1531, 2009; in the data active = binding response below about 67% or above about 130%
MEKK3 PB1 HTS: modulators of MEKK3-MEK5 PB1 binding, primary screen, biochemical, wildtype MEKK3, multiplex bead flow cytometry, Alexa488-MEK5. 1.4% of 290,000 active. binding response (% of control), % at 10 µM. Mitogen-activated protein kinase kinase kinase 3 (Homo sapiens), Q99759. bead-based flow cytometry, Alexa488-MEK5 binding to MEKK3; actives lie on both sides; 0 = blocked by unlabeled MEK5, 100 = vehicle;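 active = binding response more than 3 SD above or below the average of its plate-row segment, actives on both sides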;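 note: Alexa488 bead fluorescence after subtracting the streptavidin-only scavenger bead signal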
Target sequence (Q99759 whole entry, looked up): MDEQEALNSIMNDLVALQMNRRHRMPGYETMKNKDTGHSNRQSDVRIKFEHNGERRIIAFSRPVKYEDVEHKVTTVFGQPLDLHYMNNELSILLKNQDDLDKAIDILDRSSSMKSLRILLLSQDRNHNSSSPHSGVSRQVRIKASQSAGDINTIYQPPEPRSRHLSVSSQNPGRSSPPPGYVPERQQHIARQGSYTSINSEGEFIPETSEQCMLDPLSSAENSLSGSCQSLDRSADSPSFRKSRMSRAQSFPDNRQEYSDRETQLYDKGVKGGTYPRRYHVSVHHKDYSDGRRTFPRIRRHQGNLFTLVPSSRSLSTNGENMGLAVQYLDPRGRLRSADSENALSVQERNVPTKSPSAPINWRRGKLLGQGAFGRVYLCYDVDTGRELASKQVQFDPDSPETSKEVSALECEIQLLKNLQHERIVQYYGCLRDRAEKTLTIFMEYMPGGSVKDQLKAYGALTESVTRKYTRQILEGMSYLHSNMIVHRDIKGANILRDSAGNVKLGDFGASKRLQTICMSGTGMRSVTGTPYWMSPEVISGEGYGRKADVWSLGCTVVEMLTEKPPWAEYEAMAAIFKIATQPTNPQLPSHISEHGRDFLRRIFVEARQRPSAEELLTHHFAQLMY
MEKK2wt confirm: modulators of MEK5 binding to wildtype MEKK2, confirmation, biochemical, single concentration, multiplex bead flow cytometry. shares compounds with MEKK3 PB1 HTS. Alexa488-MEK5 binding to MEKK2 WT; actives lie on both sides. binding response (% of control), % at 10 µM. 2.4% of 5,900 active. AID 1892, 2009; in the data active = binding response below about 16% or above about 210%; inactive = in between
MEKK2mut-MEK5: mutant MEKK2 PB1-MEK5 binding signal retest – biochemical, single concentration, multiplex bead flow cytometry, confirmation | shares compounds with MEKK3 PB1 HTS | Alexa488-MEK5 binding to MEKK2 mutant | percent response, % at 10 µM | 2% of 5,900 active; in the data active = percent response mostly above about 71%, no sharp cut-off; inactive = mostly below about 38%;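 note: higher means compound restores mutant binding toward wildtype level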
MEKK3-MEK5 inh: MEKK3 wild-type PB1 binding to MEK5, inhibitors, confirmation, biochemical, bead multiplex flow cytometry, single concentration, wildtype. shares compounds with MEKK3 PB1 HTS. Alexa488-MEK5 binding to MEKK3; active compounds read low. binding response (% of control), % at 10 µM. 1.8% of 5,900 active;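 active = binding response below 72% of control, or above a set upper limit, though filed actives all read lower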;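 note: 100% = DMSO only wells and 0% = binding blocked by excess unlabeled MEK5; lower values mean stronger disruption of MEK5 binding to MEKK3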
* = called active by the depositor; nt = not tested or not shown; [ ] = dose if it differs, or a comment.

SMILES | GSK3A inh | MEKK2mut PB1 HTS | GSK3B inh | STK33 kinase inh | MEKK2wt PB1 HTS | MEKK3 PB1 HTS | MEKK2wt confirm | MEKK2mut-MEK5 | MEKK3-MEK5 inh
CCN(CC)CCCNC(=O)c1cc(-c2ccccc2)c(N2CCCCC2)s1 | 1 | 26* | 1 | 2 | 161* | 105 | 162 | 41 | 107
CCCCn1c(SCC(=O)N2CCOCC2)nnc1-c1ccoc1C | -6 | 2 | 0 | 0 | 107 | 128* | 104 | 10 | 105
COCCOC(=O)c1c(C)oc2ccc(NS(=O)(=O)c3ccccc3)cc12 | 1 | 0 | -1 | 2 | 98 | 100 | nt | nt | nt
O=C(c1ccc(S(=O)(=O)N2CCCC2)cc1)N1CCCc2ccccc21 | -1 | 27* | -2 | -1 | 119 | 117 | 100 | -1 | 105
CC1CCCC(NC(=O)CSc2nnnn2C)C1C (stereo not given) | -2 | -23 | -2 | 0 | -8.0*[inhibitor] | 0.0*[inhibitor] | 102 | 6 | 105
O=C(Nc1ccc(Cl)cc1)Nc1ccccc1CC[N+](=O)[O-] | -7 | -19 | 3 | -1 | 6.0*[inhibitor] | 4.0*[inhibitor] | 105 | -3 | 100
CN(C)c1ccc(CNc2ccc3c(c2)ncn3C)cc1 | -5 | 6 | 1 | 1 | 112 | 109 | nt | nt | nt
Cc1cccc(NC(=S)N/N=C/c2ccc([N+](=O)[O-])s2)c1 | 0 | -7 | 3 | -3 | 50*[inhibitor] | 86 | 63 | -23 | 91
COc1cc(OC)c(OC)cc1CNC(=O)c1cc(=O)[nH]c2ccccc12 | 4 | 10 | -3 | -1 | 105 | 101 | nt | nt | nt
CCOC(=O)C(CCCOc1ccc(C)cc1)C(=O)OCC | 1 | 4 | 2 | -1 | 103 | 102 | nt | nt | nt
COc1ccc(NC(=O)c2nc[nH]c2C(=O)N[C@@H](C)C(=O)OC(C)(C)C)cc1 | 1 | -7 | 2 | 0 | 101 | 82*[inhibitor] | 88 | -9 | 89
CCCc1cc(=O)[nH]c(SCC(=O)Nc2cc(S(=O)(=O)N3CCOCC3)ccc2N(CC)CC)n1 | -1 | nt | nt | 0 | nt | nt | nt | nt | nt
CC1CN(S(=O)(=O)c2cccc(C(=O)NCCC3=CCCCC3)c2)CC(C)O1 (stereo not given) | -3 | nt | -1 | -1 | nt | nt | nt | nt | nt
COc1ccc(NS(=O)(=O)c2cccc(C(=O)NC3CCN(Cc4ccccc4)CC3)c2)cc1 | 0 | -4 | -3 | -1 | 110 | 77*[inhibitor] | 120 | 7 | 105
COc1ccc(/C=N/n2c(-c3ccccc3)n[nH]c2=S)cc1 | 4 | 14 | 1 | 5 | 104 | 103 | nt | nt | nt
COc1ccccc1C(c1nnnn1Cc1ccco1)N1CCN(c2cccc(C)c2C)CC1 (stereo not given) | 0 | -1 | 1 | 1 | 96 | 49*[inhibitor] | 99 | 0 | 104
N#C/C(=C\c1ccc(N2CCOCC2)cc1)c1ccccc1 | -6 | 0 | 1 | 0 | 100 | 137* | 102 | 2 | 101
CCOC(=O)c1c(-c2ccc(F)cc2)csc1/N=C/N(C)C | 10 | 2 | 3 | 1 | 117 | 129* | 103 | 6 | 107
CN(C)CCCN(C(=O)CCc1ccccc1)c1nc2ccc(Cl)cc2s1 | 2 | 43 | -6 | 0 | 164* | 114 | 184 | 51 | 111
CC(=O)c1ccccc1NC(=O)CSc1n[nH]c(=O)n1C1CC1 | 5 | nt | nt | 0 | nt | nt | nt | nt | nt
Cc1ccc(NC(=S)NCCc2c[nH]c3ccccc23)cc1 | 1 | 11 | -2 | -1 | 108 | 103 | nt | nt | nt
CC(=O)Nc1ccc(S(=O)(=O)N(C)CC(=O)OCC(=O)c2ccc3c(c2)NC(=O)CO3)cc1 | 0 | nt | nt | -2 | nt | nt | nt | nt | nt
O=C(N/N=C/c1ccc(O)cc1)c1ccncc1 | 1 | 2 | 1 | -2 | 101 | 98 | nt | nt | nt
O=c1c2ccccc2oc2ccc(NCCCn3ccnc3)cc12 | -2 | 1 | 1 | 6 | 98 | 100 | nt | nt | nt
CCOC(=O)Cc1nc2ccccc2[nH]1 | -1 | 6 | -1 | -2 | 106 | 109 | nt | nt | nt
SMILES | GSK3A inh | MEKK2mut PB1 HTS | GSK3B inh | STK33 kinase inh | MEKK2wt PB1 HTS | MEKK3 PB1 HTS | MEKK2wt confirm | MEKK2mut-MEK5 | MEKK3-MEK5 inh
C=CCOc1ccc2ccccc2c1/C=N/O | -1 | 5 | -1 | 1 | 103 | 109 | nt | nt | nt
CCCCN(C)CC(O)Cn1cc(/C=C/C(=O)c2ccc(OCC)cc2)c2ccccc21 (stereo not given) | 0 | 62* | 1 | 1 | 200* | 108 | 169 | 42 | 101
Clc1ccc(SCCn2ccnc2)cc1 | 2 | -12 | 1 | 0 | 84 | 70*[inhibitor] | 96 | 4 | 98
CC(C)Oc1cccc(C(=O)C2CCCN(Cc3cccn3-c3ccccn3)C2)c1 (stereo not given) | 2 | 35 | -1 | -1 | 174* | 107 | 115 | 7 | 106
CCOc1cc(CNCc2ccncc2)cc(Br)c1OCc1ccc(F)cc1 | -2 | 22 | 0 | -1 | 142* | 108 | 128 | 22 | 112
CCOC(=O)c1ccc(S(=O)(=O)N2CCN(C(=O)c3cc(=O)c4ccccc4o3)CC2)cc1 | 12 | 7 | -5 | 1 | 106 | 108 | nt | nt | nt
CC(C)(C)NC(=O)NC(=O)COC(=O)c1ccc2c(c1)S(=O)(=O)N=C1CCCCCN12 | 0 | 3 | 4 | -2 | 103 | 147* | 102 | 11 | 99
